Columns and labels:
ABCB1 (P-glycoprotein) = ABCB1 (P-glycoprotein) (Homo sapiens, UniProt P08183); assay: Induction of Vanadate-sensitive ABCB1 (unknown origin) assessed as increase in ATPase activity up to 1 uM by Pgp-glo assay relative to control; conditions: read-out: FC
Method in brief: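 Vanadate-sensitive ABCB1 ATPase activity measured with the Pgp-Glo system as […], across 0–1 μM test compound. Points are means of at least three independent experiments.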

[1] = biological target: T1, ATP-dependent translocase ABCB1 (Homo sapiens, UniProt P08183); assay: Inhibition of human ABCB1-mediated efflux transfected in HEK293 cells assessed as accumulation of fluorescent dye by calcein-AM dye based FACS analysis; format: cell-based
T1 sequence (P08183 whole entry): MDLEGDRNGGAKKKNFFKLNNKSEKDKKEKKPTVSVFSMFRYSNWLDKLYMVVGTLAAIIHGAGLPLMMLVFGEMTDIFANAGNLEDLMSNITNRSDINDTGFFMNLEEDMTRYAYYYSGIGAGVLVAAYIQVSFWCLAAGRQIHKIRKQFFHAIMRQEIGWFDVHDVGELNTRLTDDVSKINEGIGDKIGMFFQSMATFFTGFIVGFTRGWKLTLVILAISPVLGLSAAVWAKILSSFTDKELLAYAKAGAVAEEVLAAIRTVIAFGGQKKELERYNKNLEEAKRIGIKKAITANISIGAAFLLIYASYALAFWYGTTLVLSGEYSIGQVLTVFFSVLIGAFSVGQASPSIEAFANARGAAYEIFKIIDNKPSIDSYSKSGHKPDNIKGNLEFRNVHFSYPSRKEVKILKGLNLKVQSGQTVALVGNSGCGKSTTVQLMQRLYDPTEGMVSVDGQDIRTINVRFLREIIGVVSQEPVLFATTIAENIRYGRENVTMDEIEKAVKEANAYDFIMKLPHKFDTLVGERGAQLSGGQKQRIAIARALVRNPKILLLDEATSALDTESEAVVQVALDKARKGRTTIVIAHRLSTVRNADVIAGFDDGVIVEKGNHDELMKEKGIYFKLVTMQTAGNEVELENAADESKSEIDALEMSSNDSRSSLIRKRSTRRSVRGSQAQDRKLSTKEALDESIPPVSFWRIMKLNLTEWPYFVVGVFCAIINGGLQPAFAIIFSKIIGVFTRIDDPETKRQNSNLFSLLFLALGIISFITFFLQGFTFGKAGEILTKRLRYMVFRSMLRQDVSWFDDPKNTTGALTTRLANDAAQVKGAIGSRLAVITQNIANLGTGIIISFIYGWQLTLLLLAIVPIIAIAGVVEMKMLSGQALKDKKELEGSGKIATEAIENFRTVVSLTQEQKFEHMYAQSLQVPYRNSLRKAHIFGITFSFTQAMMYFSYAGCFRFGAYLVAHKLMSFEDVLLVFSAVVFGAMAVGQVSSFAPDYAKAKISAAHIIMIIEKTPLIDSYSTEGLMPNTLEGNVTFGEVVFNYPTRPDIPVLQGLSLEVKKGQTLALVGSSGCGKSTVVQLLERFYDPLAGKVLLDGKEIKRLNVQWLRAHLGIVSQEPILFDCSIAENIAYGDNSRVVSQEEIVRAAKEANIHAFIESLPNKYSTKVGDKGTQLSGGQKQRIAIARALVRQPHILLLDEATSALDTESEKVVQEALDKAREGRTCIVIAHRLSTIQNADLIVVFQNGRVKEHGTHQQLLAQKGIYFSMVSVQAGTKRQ
Method in brief: (§1)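 The HEK293 cells, transfected with human ABCB1 (parental HEK293 as control), were trypsinized and resuspended in IMDM with 5% FCS. Calcein-AM was added to 3 × 10^5 cells in 4 mL, with or without test compound (single 1 μM or a concentration series) or 3 μM tariquidar. Fluorescence was read immediately by flow cytometry. Results are the mean ± SEM of at least three experiments.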

[2] = biological target: T1, ATP-dependent translocase ABCB1; assay: Inhibition of ABCB1 in human KBV1 cells assessed as potentiation of colchicine-induced cytotoxicity by measuring colchicine resistance ratio at 200 nM after 72 hrs by MTT assay relative to parental KB-3-1 cells (reference value: 55); format: cell-based; conditions: kbv1, 72 h, 0.2 µM
Method in brief: (§2)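 Cells were kept in drug-free DMEM with 10% FCS for 7 days before assay, then plated at 5000 cells/well for 24 h. Drug at various concentrations was added with a nontoxic fixed level of modulator for 72 h, and the read-out was MTT. IC50 came from fitted curves (≥3 experiments). RR = IC50 of the resistant line / IC50 of the parental line.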

[3] = biological target: T1, ATP-dependent translocase ABCB1; assay: Inhibition of ABCB1 in human KBV1 cells assessed as potentiation of vincristine-induced cytotoxicity by measuring vincristine resistance ratio at 50 nM after 72 hrs by MTT assay relative to parental KB-3-1 cells (reference value: 356); format: cell-based; conditions: kbv1, 72 h, 0.05 µM; method in brief: as §2
[4] = biological target: T1, ATP-dependent translocase ABCB1; assay: Inhibition of ABCB1 in human NCI-ADR-RES cells assessed as potentiation of colchicine-induced cytotoxicity by measuring colchicine resistance ratio at 200 nM after 72 hrs by MTT assay relative to parental OVCAR8 cells (reference value: 59); format: cell-based; conditions: ovcar-8, 72 h, 0.2 µM; method in brief: as §2
[5] = biological target: T1, ATP-dependent translocase ABCB1; assay: Inhibition of ABCB1 in human NCI-ADR-RES cells assessed as potentiation of vincristine-induced cytotoxicity by measuring vincristine resistance ratio at 50 nM after 72 hrs by MTT assay relative to parental OVCAR8 cells (reference value: 435); format: cell-based; conditions: ovcar-8, 72 h, 0.05 µM; method in brief: as §2
[6] = biological target: T1, ATP-dependent translocase ABCB1; assay: Inhibition of ABCB1 in human KBV1 cells assessed as potentiation of colchicine-induced cytotoxicity by measuring colchicine resistance ratio at 500 nM after 72 hrs by MTT assay relative to parental KB-3-1 cells (reference value: 55); format: cell-based; conditions: kbv1, 72 h, 0.5 µM; method in brief: as §2
[7] = biological target: T1, ATP-dependent translocase ABCB1; assay: Inhibition of ABCB1 in human KBV1 cells assessed as potentiation of doxorubicin-induced cytotoxicity at 1 uM after 72 hrs by MTT assay; format: cell-based; conditions: kbv1, 72 h
Method in brief: (§3)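 The cells were kept in drug-free medium for 7 days. They were seeded at 5000 cells/well, allowed to attach for 24 h at 37 °C, then exposed to graded doxorubicin with or without 50–500 nM test compound or 1 μM tariquidar for a further 72 h. Viability was read by MTT. Results are means of at least three independent experiments.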

KB 3-1 [8] = assay: Potentiation of colchicine-induced apoptosis in human KB-3-1 cells assessed as necrotic cells at 1 uM after 48 hrs by Annexin V-FITC/propidium iodide staining based FACS analysis (reference value: 4.9%); format: functional
[9] = biological target: T1, ATP-dependent translocase ABCB1; assay: Inhibition of ABCB1 in human NCI-ADR-RES cells assessed as potentiation of vincristine-induced cytotoxicity by measuring vincristine resistance ratio at 200 nM after 72 hrs by MTT assay relative to parental OVCAR8 cells (reference value: 435); format: cell-based; conditions: ovcar-8, 72 h, 0.2 µM; method in brief: as §2
[10] = biological target: T1, ATP-dependent translocase ABCB1; assay: Inhibition of ABCB1 in human KBV1 cells assessed as potentiation of colchicine-induced cytotoxicity by measuring colchicine resistance ratio at 100 nM after 72 hrs by MTT assay relative to parental KB-3-1 cells (reference value: 55); format: cell-based; conditions: kbv1, 72 h, 0.1 µM; method in brief: as §2
KB 3-1 [11] = assay: Potentiation of colchicine-induced apoptosis in human KB-3-1 cells assessed as viable cells at 1 uM after 48 hrs by Annexin V-FITC/propidium iodide staining based FACS analysis (reference value: 38.9%); format: functional; conditions: KB 3-1, 48 h, read-out: Activity
[12] = biological target: T1, ATP-dependent translocase ABCB1; assay: Inhibition of ABCB1 in human NCI-ADR-RES cells assessed as potentiation of doxorubicin-induced cytotoxicity at 1 uM after 72 hrs by MTT assay; format: cell-based; method in brief: as §3
[13] = biological target: T1, ATP-dependent translocase ABCB1; assay: Inhibition of ABCB1 in human KBV1 cells assessed as potentiation of doxorubicin-induced cytotoxicity by measuring doxorubicin resistance ratio at 200 nM after 72 hrs by MTT assay relative to parental KB-3-1 cells (reference value: 34); format: cell-based; conditions: kbv1, 72 h, 0.2 µM; method in brief: as §2
[14] = biological target: T1, ATP-dependent translocase ABCB1; assay: Inhibition of human ABCB1-mediated efflux transfected in HEK293 cells assessed as accumulation of fluorescent dye at 1 uM by calcein-AM dye based FACS analysis; format: cell-based; conditions: hek293, 1 µM; method in brief: as §1
[15] = biological target: T1, ATP-dependent translocase ABCB1; assay: Inhibition of ABCB1 in human NCI-ADR-RES cells assessed as potentiation of doxorubicin-induced cytotoxicity by measuring doxorubicin resistance ratio at 50 nM after 72 hrs by MTT assay relative to parental OVCAR8 cells (reference value: 46); format: cell-based; conditions: ovcar-8, 72 h, 0.05 µM; method in brief: as §2
KB 3-1 [16] = assay: Induction of apoptosis in human KB-3-1 cells assessed as viable cells at 1 uM after 48 hrs by Annexin V-FITC/propidium iodide staining based FACS analysis (reference value: 88.4%); format: functional; conditions: KB 3-1, 48 h, read-out: Activity
[17] = biological target: T1, ATP-dependent translocase ABCB1; assay: Inhibition of ABCB1 in human KBV1 cells assessed as potentiation of doxorubicin-induced cytotoxicity by measuring doxorubicin resistance ratio at 500 nM after 72 hrs by MTT assay relative to parental KB-3-1 cells (reference value: 34); format: cell-based; conditions: kbv1, 72 h, 0.5 µM; method in brief: as §2
[18] = biological target: T1, ATP-dependent translocase ABCB1; assay: Binding affinity to Vanadate-sensitive ABCB1 (unknown origin)
[19] = biological target: T1, ATP-dependent translocase ABCB1; assay: Inhibition of ABCB1 in human KBV1 cells assessed as reduction in Calcein-AM dye efflux 1 uM by FACS analysis; format: cell-based; conditions: kbv1, 1 µM
Method in brief: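 Trypsinized cells were resuspended in IMDM with 5% FCS. Calcein-AM was added to 3 × 10^5 cells in 4 mL IMDM, with or without 1 μM test compound or 3 μM tariquidar. Intracellular calcein fluorescence was read immediately by flow cytometry, with the drug-sensitive parental line run in parallel.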

[20] = biological target: T1, ATP-dependent translocase ABCB1; assay: Inhibition of ABCB1 in human NCI-ADR-RES cells assessed as potentiation of doxorubicin-induced cytotoxicity by measuring doxorubicin resistance ratio at 200 nM after 72 hrs by MTT assay relative to parental OVCAR8 cells (reference value: 46); format: cell-based; conditions: ovcar-8, 72 h, 0.2 µM; method in brief: as §2
[21] = biological target: T1, ATP-dependent translocase ABCB1; assay: Inhibition of ABCB1 in human NCI-ADR-RES cells assessed as potentiation of colchicine-induced cytotoxicity by measuring colchicine resistance ratio at 500 nM after 72 hrs by MTT assay relative to parental OVCAR8 cells (reference value: 59); format: cell-based; conditions: ovcar-8, 72 h, 0.5 µM; method in brief: as §2

ABCB1 (P-glycoprotein), sequence (P08183 whole entry): as above

fold induction (ABCB1 (P-glycoprotein)): 7
IC50 [1]: 300 nM
inhibition (INH) ([1]; human, hek293): Dose-dependent effect
inhibition (INH) [14]: Active
Ki [18]: 20 nM
inhibition (INH) [19]: Active
Structure (SMILES): COc1ccc2cc1Oc1ccc(cc1)C[C@H]1c3cc(c(OC)cc3CCN1C)Oc1c(OC)c(OC)c(OC)c3c1[C@H](C2)N(C)CC3 [HERNANDEZINE]
Ratio [2]: 13
Ratio [3]: 325
Ratio [4]: 10
Ratio [5]: 505
Ratio [6]: 3
inhibition (INH) [7]: Active
Activity (KB 3-1 [8]): 5.1%
Ratio [9]: 196
Ratio [10]: 21
viability at 1 µM (KB 3-1 [11]): 37.4%
inhibition (INH) [12]: Active
Ratio [13]: 2
Ratio [15]: 26
viability at 1 µM (KB 3-1 [16]): 88.8%
Ratio [17]: 1
Ratio [20]: 5
Ratio [21]: 4

From ChEMBL document CHEMBL3867440, “Hernandezine, a Bisbenzylisoquinoline Alkaloid with Selective Inhibitory Activity against Multidrug-Resistance-Linked ATP-Binding Cassette Drug Transporter ABCB1” (J Nat Prod, 2016)
